Assay results reported in ChEMBL document CHEMBL1125061, “Antitumor agents. 111. New 4-hydroxylated and 4-halogenated anilino derivatives of 4'-demethylepipodophyllotoxin as potent inhibitors of human DNA topoisomerase II” (1990).
pIC50: −log10 of the molar value.

Tests used:
[1] = In vitro cytotoxicity against KB cells after a 3-day incubation.; format: functional; settings: Homo sapiens, 72 h, read-out: ID50 (the source's name)
Method in brief: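 KB cell culture, 3-day incubation with drug; read-out was cell number. ID50 taken as the concentration giving a 50% reduction in cell number.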

[2] = species: Homo sapiens; experiment: Cellular protein-DNA complex formation at 10 uM.; format: functional; design: reference not given here
[3] = target: T1, DNA topoisomerase II (Homo sapiens) (UniProt P11388+Q02880); experiment: Inhibition of DNA topoisomerase II at 100 uM.; format: protein assay
Method in brief: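 Human DNA topoisomerase II inhibition, tested at 25, 50 and 100 μM. […] The ID₅₀ is set from the degree of inhibition across the three concentrations.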

[4] = target: T1, DNA topoisomerase II (Homo sapiens); experiment: Evaluated for inhibitory activity against DNA topoisomerase II; format: protein assay

Structure (SMILES)	pIC50 [1]	Complex formation [2] [%]	inhibition [3] [%]	ID50 [4] [nM]
COc1cc([C@@H]2c3cc4c(cc3[C@@H](Nc3ccccc3F)[C@H]3COC(=O)[C@H]23)OCO4)cc(OC)c1O	6.60	121	50	
COc1cc([C@@H]2c3cc4c(cc3[C@@H](Nc3ccccc3O)[C@H]3COC(=O)[C@H]23)OCO4)cc(OC)c1O	5.34	151	> 75	25000
COc1cc([C@@H]2c3cc4c(cc3[C@@H](Nc3cc(F)cc(F)c3)[C@H]3COC(=O)[C@H]23)OCO4)cc(OC)c1O	5.97	115	50	50000
COc1cc([C@@H]2c3cc4c(cc3[C@@H](Nc3ccccc3Cl)[C@H]3COC(=O)[C@H]23)OCO4)cc(OC)c1O	5.63	32	25	
COc1cc([C@@H]2c3cc4c(cc3[C@@H](Nc3ccc(I)cc3)[C@H]3COC(=O)[C@H]23)OCO4)cc(OC)c1O	6.47	64	25	
COc1cc([C@@H]2c3cc4c(cc3[C@@H](Nc3cccc(O)c3)[C@H]3COC(=O)[C@H]23)OCO4)cc(OC)c1O	6.35	290	> 75	5000
COc1cc([C@@H]2c3cc4c(cc3[C@@H](Nc3ccc(O)cc3)[C@H]3COC(=O)[C@H]23)OCO4)cc(OC)c1O	5.65	211	75	25000
COc1cc([C@@H]2c3cc4c(cc3[C@@H](Nc3ccccc3O)[C@H]3COC(=O)[C@H]23)OCO4)cc(OC)c1OC	5.39	6	25	
COc1cc([C@@H]2c3cc4c(cc3[C@@H](Nc3ccc(Br)cc3)[C@H]3COC(=O)[C@H]23)OCO4)cc(OC)c1O	6.66	179	50	100000
COc1cc([C@@H]2c3cc4c(cc3[C@@H](Nc3ccc(F)cc3)[C@H]3COC(=O)[C@H]23)OCO4)cc(OC)c1O	6.62	213	> 75	10000
COc1cc([C@@H]2c3cc4c(cc3[C@@H](Nc3cccc(Br)c3)[C@H]3COC(=O)[C@H]23)OCO4)cc(OC)c1O	5.63	62	25	
COc1cc([C@@H]2c3cc4c(cc3[C@@H](Nc3ccc(O)cc3)[C@H]3COC(=O)[C@H]23)OCO4)cc(OC)c1OC	6.23	21	25	
COc1cc([C@@H]2c3cc4c(cc3[C@@H](Nc3cccc(O)c3)[C@H]3COC(=O)[C@H]23)OCO4)cc(OC)c1OC	6.51	37	25	
COc1cc([C@@H]2c3cc4c(cc3[C@@H](Nc3cccc(Cl)c3)[C@H]3COC(=O)[C@H]23)OCO4)cc(OC)c1O	5.64	51	50	
COc1cc([C@@H]2c3cc4c(cc3[C@@H](Nc3cccc(F)c3)[C@H]3COC(=O)[C@H]23)OCO4)cc(OC)c1O	6.64	158	75	50000
COc1cc([C@@H]2c3cc4c(cc3[C@@H](O[C@@H]3O[C@@H]5CO[C@@H](C)O[C@H]5[C@H](O)[C@H]3O)[C@H]3COC(=O)[C@H]23)OCO4)cc(OC)c1O [ETOPOSIDE]	6.70	100	75	50000
COc1cc([C@@H]2c3cc4c(cc3[C@@H](Nc3ccc(Cl)cc3)[C@H]3COC(=O)[C@H]23)OCO4)cc(OC)c1O	6.66	99	75	50000
